Measured values: the EternaBench riboswitch data

Test system: MS2 coat protein
Experiment: apparent Kd, MS2 coat protein; higher = weaker binding; RNA-MaP array; FMN 200 µM where present
Outline: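 The apparent Kd is reported as the median of filtered per-cluster binding-curve fits. To get these curves, designs transcribed by stalled E. coli RNA polymerase on Illumina sequencing-chip clusters were titrated with SNAP-549-labelled MS2 coat protein from 0.7 or 1.5 nM, doubling to 3 µM. Titrations were run without and then with constant ligand in 100 mM Tris-HCl pH 7.5, 80 mM KCl, 4 mM MgCl2, BSA, DTT, yeast tRNA and Tween-20, and green signal was normalised to red-channel RNA signal and control-cluster median Fmax.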

[1] = designed as: OFF switch for flavin mononucleotide, no ligand
[2] = ligand present: flavin mononucleotide, designed as: OFF switch for flavin mononucleotide
[3] = designed as: ON switch for flavin mononucleotide, no ligand
[4] = ligand present: flavin mononucleotide, designed as: ON switch for flavin mononucleotide

Sequence	apparent Kd [1] [nM]	apparent Kd [2] [nM]	apparent Kd [3] [nM]	apparent Kd [4] [nM]
GUAAGCGUAGGAUAUACAUGAGGAUCACCCAUGUCAGUUUUGCACUCUCGGGUGUGCUGUAGAAGGGCGUUACU	172	208		
GUACAUGAGGAUCACCCAUGUAAAUGGGUAAAUAUAGAACGUAGAAGGAUGUAUUUACACAUGACAUAGGAUAUACUAUAUAGU	93.8	73.9		
GUACGGAGGGAGAAGGGCUAGAAGGUCCAGCUUAUGUGUGUUGCAACAUGAGGAUCACCCAUGUAGCAGGAUAUCCCUUGUACA	12.5	36.9		
GUACGUGGACAGAAGGCGACAUGAGGAUCACCCAUGUUGGCUCGGGUACGAGCAAUCCGCGUGAUUGAGGAUAUGUCUGCGGGC	6.25	9.93		
GUACGUGGACAGAAGGUGACAUGAGGAUCACCCAUGUUAGUUCGGGUACGAGCGAUCCGCGUGAUUGAGGAUAUGUCUGCGGGC	69.1	175		
GUACUACAUGAGGAUCACCCAUGUCAGGAUAUGUGAAUUUCAUCAAAAGAUGAAAUUUGCAGAAGGGACAGUAC	25.3	33.9		
GUACUACAUGAGGAUCACCCAUGUGAGGAUAUGCGAAUUUCAUCAAAAGAUGAAAUUUGCAGAAGGCACUGUAC	46.7	34		
GUACUGAAGCUUUGCUUUAGUCGUACAUGAGGAUCACCCAUGUAGGAUAUGGUAGGCUUUGCUUACUAGAAGGAUAGAGUGAUU		39.8		
GUACUGUAGUGAGGAUAUACGAGAACGAUAGUUCGGCGAUCCAUUUAUACAUGAGGAUCACCCAUGUAGAAGGCACUUCAGUAC	6.26	72.5		
GUACUGUAGUGAGGAUAUACGAGAUCGAUAGAUCGGCGAUCCAAUAAUACAUGAGGAUCACCCAUGUAGAAGGCACUUCAGUAC	7.07	99		
GUAGAGUAAGGAUAUGUUGAAUAGGAUAGAAUGGUUAGAAAGCAGAAGGUACAUGAGGAUCACCCAUGUAAUGU	22.6	21		
GUAGCAACAUGAGGAUCACCCAUGUAGGAUAUCGCUAUUGUAAUCAUGUUACAUGAUUACAAUAGCGAGAAGGACGUGAGCUAC	8.43	11.4		
GUAGCAAUCGGAGGAUAUGGGUUGAUAACAUGAGGAUCACCCAUGUUAAUACUAGAAGGCCGAUUGCUACAAGAGCGAAAGCUC			31.4	6.39
GUAGCAAUCGGAGGAUAUUCAUUAAACAUGAGGAUCACCCAUGUAAAUUUGGGAGAAGGCCGAUUGCUACAAGAGCGAAAGCUC			22.9	6.1
GUAGCAUACAGAGGAUAUUCAAAACCGGAAACGGACAUGAGGAUCACCCAUGUGGCGAAAGCCUGGGAGAAGGCUGAAUGCUAC			28.6	14.2
GUAGCAUACCGAGGAUAUUCAUACCGGAAACGGACAUGAGGAUCACCCAUGUGGCGAAAGCCUUGGGAGAAGGCGGAAUGCUAC			552	25.1
GUAGCAUACCGAGGAUAUUCAUAUAAUAAAUAAACAUGAGGAUCACCCAUGUGGCGAAAGCCAAGGGAGAAGGCGGAAUGCUAC			315	26.4
GUAGCAUACCGAGGAUAUUCAUAUAAUAAGUAAACAUGAGGAUCACCCAUGUAGCGAAAGCCUUGGGAGAAGGCGGAAUGCUAC			346	52
GUAGCAUACGCAGGAUAUUCAUAUAAUAAAUAAACAUGAGGAUCACCCAUGUGGCGAAAGCCUUGGGAGAAGGGCGAAUGCUAC			485	65.5
GUAGCAUGCCAAGGAUAUUCAUAUAGUAGGCAAACAUGAGGAUCACCCAUGUAAUGAUAGCAGUGGGAGAAGGUGGGAUGCUAC			47.5	22.2
GUAGCAUGCCAAGGAUAUUCAUAUAGUAGGCAAACAUGAGGAUCACCCAUGUAAUGAUCGCAGUGGGAGAAGGUGGGAUGCUAC			31.8	21.1

Sequence	apparent Kd [1] [nM]	apparent Kd [2] [nM]	apparent Kd [3] [nM]	apparent Kd [4] [nM]
GUAGCUAUCGGAGGAUAUCCUCAGCGGAAACGCACAUGAGGAUCACCCAUGUAAAUAAAUAAUUAAGAGAAGGCCGAUAGCUAC			706	55
GUAGCUAUCGGAGGAUAUUCAUACCGGAAACGGACAUGAGGAUCACCCAUGUGCCGAAAGGCUUGGGAGAAGGCCGAUAGCUAC			297	18.5
GUAGCUAUCGGAGGAUAUUCAUACCGGAUACGGACAUGAGGAUCACCCAUGUCGCGAAAGCGUUGGGAGAAGGCCGAUAGCUAC			89.2	20.4
GUAGCUAUCGGAGGAUAUUCCUUGCGGAAACGCACAUGAGGAUCACCCAUGUAAAUAAAUAAUUGGGAGAAGGCCGAUAGCUAC			45	14.9
GUAGGAAUCACAGGAUAUGCAUGCGCCGCUUCGUUCUACAUGAGGAUCACCCAUGUGUGGUCCGUGUAGAAGGGUGUUUGCUAC			33.9	11.6
GUAUGAGCGAUAGGAUAUACUGAGAUUGAAUGGGUAGAAGGAUCUCUUGUGGGAAAGACAUGAGGAUCACCCAUGUCACGGGCC			122	130
GUCAGAUCGUGAGGAUAUACAACACUGCUUCGGCAGUGUAUUAAGAUCACAUGAGGAUCACCCAUGUAGAAGGCACGAGCUGAU	13.3	236		
GUCAGCUCGUAAGGAUAUACAACACUGCUUCGGCAGUGUAUUAAGAUCACAUGAGGAUCACCCAUGUAGAAGGCACGAGCUGAU	7.06	18.9		
GUCAGCUCGUGAGGAUAUACAACACGGCUUCGGCAGUGUAUUAAGAUCACAUGAGGAUCACCCAUGUAGAAGGCACGAGCUGAU	13.9	200		
GUCAGCUCGUGAGGAUAUACAACACUGCCUCGGCAGUGUAUUAAGAUCACAUGAGGAUCACCCAUGUAGAAGGCACGAGCUGAU	13.4	214		
GUCAGCUCGUGAGGAUAUACAACACUGCUUCAGCAGUGUAUUAAGAUCACAUGAGGAUCACCCAUGUAGAAGGCACGAGCUGAU	13.8	242		
GUCAGCUCGUGAGGAUAUACAACACUGCUUCGGCAGUGUAAUUUCCUCACAUGAGGAUCACCCAUGUAGAAGGCACGAGCUGAU	12.7	242		
GUCAGCUCGUGAGGAUAUACAACACUGCUUCGGCAGUGUAUUAAGAUCACAUGAGGAUCACCCAUGUAGAAGGCACGACCUGAU	14.1	257		
GUCAGCUCGUGAGGAUAUACAACACUGGUUCGGCAGUGUAUUAAGAUCACAUGAGGAUCACCCAUGUAGAAGGCACGAGCUGAU	13.6	280		
GUCAGCUCGUGAGGAUAUACAUGUGCUGGAAACAGCACUAAAGAUUUCACAUGAGGAUCACCCAUGUAGAAGGCACGAGCUGAU	16.1	38		
GUCAGCUCGUGAGGAUAUACAUGUGCUGGAAACAGCACUAUUAAGUUCACAUGAGGAUCACCCAUGUAGAAGGCACGAGCUGAU	15.7	20.3		
GUCAGCUCGUGAGGAUAUACAUGUGCUGGAAACAGCACUAUUGAGUUCACAUGAGGAUCACCCAUGUAGAAGGCACGAGCUGAU	15.8	28		
GUCAGCUCGUGAGGAUAUACUACACUGCUUCGGCAGUGUAUUAAGAUCACAUGAGGAUCACCCAUGUAGAAGGCACGAGCUGAU	5.95	17		
GUCAGCUCGUGAGGAUAUAGAACACUGCUUCGGCAGUGUAUUAAGAUCACAUGAGGAUCACCCAUGUAGAAGGCACGAGCUGAU	5.12	9.33		
GUCAUCUCGUGAGGAUAUACAACACUGCUUCGGCAGUGUAUUAAGAUCACAUGAGGAUCACCCAUGUAGAAGGCACGAGCUGAU	15	214		
